# The list is not random: actives were taken first. Their share in the collection is about 3.5%.
# MrgX1 antagonist = human MrgX1 receptor antagonism, primary screen. MRGX1-HEK293 calcium flux, Fluo-4, BAM8-22 antagonism; stronger effect = lower value. AID 588676. B-score at 10 µM. actives 1.3% (n = 310,000). Q96LB2;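 active = calcium-response B-score plate-corrected more than 3 library SD below zero, starting fluorescence within 5 deviations, no agonist response on first addition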;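 also: peak minus trough fluorescence over baseline after final BAM8-22 challenge near maximal dose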
# Target sequence (Q96LB2 whole entry, looked up): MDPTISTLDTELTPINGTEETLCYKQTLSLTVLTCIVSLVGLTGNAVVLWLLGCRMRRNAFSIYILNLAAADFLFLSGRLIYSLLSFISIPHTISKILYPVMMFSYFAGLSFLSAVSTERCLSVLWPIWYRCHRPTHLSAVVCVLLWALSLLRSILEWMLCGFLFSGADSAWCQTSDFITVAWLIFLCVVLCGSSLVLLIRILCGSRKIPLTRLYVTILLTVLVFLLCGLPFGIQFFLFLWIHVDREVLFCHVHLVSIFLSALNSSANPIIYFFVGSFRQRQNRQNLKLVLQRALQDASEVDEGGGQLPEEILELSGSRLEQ
# MrgX1 agonist = agonists of human MrgX1 receptor; actives 0.44% (n = 310,000); MrgX1-HEK293 cells, Fluo-4 calcium fluorescence, agonist mode; stronger effect = higher value; B-score at 10 µM; Q96LB2; AID 588627;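 active = calcium response B-score plate-corrected fluorescence ratio at least 3 library SD, with starting fluorescence B-score inside 5 SD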
#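 Material: HEK293 cells stably expressing human MrgX1 receptor | Quantity: 15,000 cells per well | Times: Cells plated overnight, dye loaded 0.5 h 37 °C, 0.5 h room temperature | Measured by: Kinetic Fluo-4 NW fluorescence of intracellular calcium | Control set: Positive and negative controls per plate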
# RGS4 act = potentiators or activators of RGS4 | AID 463111 | HEK293 M3R/inducible RGS4, carbachol calcium flux Fluo4; stronger effect = lower value | B-score at 10 µM | actives 0.92% (n = 310,000);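 active = B-score of the integrated calcium signal more than 4 SD below the library mean, with starting fluorescence not abnormally high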;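 also: negative B-score means reduced calcium response which marks RGS4 activation or potentiation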
#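 System: HEK293 FlpIn-TREx cells, stable M3R, doxycycline-inducible RGS4. Timing: overnight RGS4 induction, 30 min dye load 37 °C, 20 min compound RT. Also added: carbachol, ECmax concentration. Measured by: Fluo4 fluorescence kinetic imaging of calcium. Evaluation: integrated calcium ratio converted to B score.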
# MrgX1 PAM = human MrgX1 positive allosteric modulation, primary screen | Q96LB2 | MrgX1-HEK293, Fluo-4 calcium flux, FDSS; stronger effect = higher value | B-score at 10 µM | actives 0.63% (n = 310,000);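 active = plate-corrected calcium response at least 3 library SD above typical, normal starting fluorescence, not activating the receptor alone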;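 also: compound read alongside a low EC10 to EC30 dose of BAM8-22 agonist; peak minus trough fluorescence over baseline measured at the second addition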
# RGS4 block = human RGS4 inhibition; AID 463165; B-score at 10 µM; P49798; actives 0.45% (n = 310,000); HEK293 M3R/RGS4 inducible, Fluo-4 calcium flux; stronger effect = higher value; triggered by carbachol at its EC20;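 active = B-score, a plate-corrected calcium signal, over three deviations above library mean, with baseline fluorescence within five deviations of library mean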;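 also: RGS4 expression induced by doxycycline in cells with stable M3 receptor; B-score is computed from the integrated fluorescence ratio over baseline after carbachol; higher B-score means a larger calcium signal and so more RGS4 inhibition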
# Target sequence (P49798 whole entry, looked up): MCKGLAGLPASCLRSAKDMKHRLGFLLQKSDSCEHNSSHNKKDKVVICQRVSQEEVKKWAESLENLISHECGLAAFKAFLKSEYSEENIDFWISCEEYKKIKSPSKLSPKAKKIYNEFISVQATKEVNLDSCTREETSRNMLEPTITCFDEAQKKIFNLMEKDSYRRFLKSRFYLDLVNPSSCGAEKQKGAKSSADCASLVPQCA
# RGS4 block valid = validation of RGS4 inhibitors | calcium response, % at 10 µM | HEK293 M3R/RGS4, carbachol calcium Fluo-4 fluorescence; carbachol added at its EC20; 0 = buffer wells, 100 = carbachol control | actives 65% (n = 1,700) | AID 492999 | shares compounds with RGS4 block;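 active = duplicate-averaged calcium response above the buffer-only control mean plus 5 SD of those controls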;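 also: integrated fluorescence ratio F max minus min over baseline F0; higher response in RGS4-induced cells means RGS4 inhibition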
# RGS4 uninduced = checks RGS4 inhibitor effects in non-induced HEK293 M3R cells | shares compounds with RGS4 block | carbachol calcium Fluo-4; submaximal (EC20) carbachol stimulus; buffer wells 0%, carbachol control wells 100% | AID 493000 | activity (percent), % at 10 µM | actives 20% (n = 1,900); call rule not given here;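 also: RGS4 induction absent so cells express M3R without RGS4; higher means more calcium signal and flags a non-specific hit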
# RGS4 inh ctr2 = second RGS4 inhibitor counter-screen in uninduced cells lacking carbachol; shares compounds with RGS4 block; HEK293 M3R/RGS4 non-induced, Fluo-4 calcium, no carbachol; normalised: buffer wells 0%, carbachol wells 100%; calcium response (agonist-mode artifact), % at 10 µM; actives 22% (n = 1,900);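 active = duplicate-averaged calcium rise in uninduced cells above buffer wells' mean plus 5 SD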
# * = called active by the depositor; i = inactive; . = no result shown.
SMILES,MrgX1 antagonist,MrgX1 agonist,RGS4 act,MrgX1 PAM,RGS4 block,RGS4 block valid,RGS4 uninduced,RGS4 inh ctr2
O=C(COc1ncnc2sccc12)N1CCN(c2ccccc2)CC1,i,i,i,i,i,.,.,.
CSc1ccccc1OCc1cc(C(=O)NC(C)Cc2cccc(C)n2)no1 (stereo not drawn),i,i,i,i,i,.,.,.
CCOC(=O)C1=C(SCC)c2cc3c(n2C1=O)CCCC3,i,i,.,i,.,.,.,.
Cc1ccccc1-n1c(-c2ccoc2C)n[nH]c1=S,i,i,i,i,i,.,.,.
CCOC(=O)C1=C(C)n2c(s/c(=C/c3cccc([N+](=O)[O-])c3)c2=O)=NC1c1ccc(O)c(OC)c1 (stereo not drawn),i,i,i,i,34*,66%*,34%*,20%*
Nc1nc(Nc2ccccc2F)sc1C(=O)c1ccccc1,i,i,i,i,6.5*,28%*,i,i
N#Cc1c(NC(=O)CSc2ncn[nH]2)sc2c1CCCCC2,i,i,i,i,i,.,i,i
Cc1cc(C)c(OCC(=O)N2CC=C(c3ccccc3)CC2)c(C)c1,i,i,i,i,i,.,.,.
Cc1cccc(-c2cc(N)n(-c3ccccc3)n2)c1,.,.,i,.,i,.,.,.
Cn1c(SCC(=O)N=Nc2c(O)[nH]c3ccccc23)nc2ccccc21,i,i,i,i,i,.,.,.
Cc1ccc(N/N=C/c2c(O)cc(C)oc2=O)cc1,i,i,.,i,.,.,.,.
Cc1ccc2cc(/C=C/C(=O)c3ccco3)c(Cl)nc2c1,i,i,i,i,6*,i,39%*,i
COc1cccc(NC(=O)COc2ccc(C)cc2)c1,i,i,.,i,.,.,.,.
CC(CC(=O)O)n1nnc2ccccc21 (stereo not drawn),i,i,i,i,i,.,.,.
CC(C)CC(=O)/C(=C\c1ccc(Cl)cc1Cl)n1cncn1,.,.,i,.,6.8*,16%*,i,20%*
Cn1c(SCc2ccccc2[N+](=O)[O-])nnc1-c1cccnc1,i,i,i,i,i,.,.,.
CCCCOC(=S)NC(=O)c1sc2ccccc2c1Cl,i,i,i,i,i,.,.,.
Cn1ccnc1Sc1cc(NCCCO)c([N+](=O)[O-])c2nonc12,i,i,i,i,17*,50%*,i,i
O=[N+]([O-])c1cccc(CN2C[C@@]34C=C[C@@H](C[C@@H]3S2(=O)=O)O4)c1,i,i,i,i,i,.,.,.
O=C(CN1CCCCCCC1)Nc1cc(Cl)cc(Cl)c1,i,i,i,i,i,.,.,.
COc1ccc(Nc2cnn(-c3nc4ccccc4s3)c(=O)c2Cl)cc1,i,i,i,i,4.7*,11%*,i,i
COc1ccc(C(=O)Nc2ccnn2C2CCN(Cc3cnn(C)c3)CC2)cc1,i,i,i,i,i,.,.,.
OCC(CO)(CO)N=Cc1cc(Br)ccc1O,i,i,i,i,5.8*,i,i,i
CCOc1cc(/C=N/NC(=O)CSc2cccc3cccnc23)ccc1O,i,i,i,i,i,.,.,.
O=C(CC1S/C(=N/N=C2CCCCCC2)NC1=O)Nc1ccccc1C(F)(F)F (stereo not drawn),i,i,i,i,i,.,.,.
SMILES,MrgX1 antagonist,MrgX1 agonist,RGS4 act,MrgX1 PAM,RGS4 block,RGS4 block valid,RGS4 uninduced,RGS4 inh ctr2
CC(=O)c1c(C)[nH]c(C(=O)COc2cc(C)cc(C)c2)c1C,i,i,i,i,i,.,.,.
CN(C)CC(CCC(CN(C)C)C(O)(c1ccccc1)c1ccccc1)C(O)(c1ccccc1)c1ccccc1 (stereo not drawn),.,.,i,.,i,.,.,.
CN(C(=O)c1nc(-c2ccccc2)n(-c2ccccc2)n1)C1CCS(=O)(=O)C1 (stereo not drawn),i,i,i,i,i,.,.,.
COC(=O)CSc1nc(N)c(C#N)c(-c2ccco2)c1C#N,i,i,i,i,i,.,.,.
CCC(CC)C(=O)NCc1cccnc1,i,i,i,i,i,.,.,.
Nc1ccc(C23CC4CC(CC(C4)C2)C3)cc1,i,i,i,i,7.9*,13%*,i,i
Cc1ccc(N(Cc2cc3ccc(C)cc3[nH]c2=O)C(=O)c2ccco2)c(C)c1,i,i,i,i,i,i,i,i
O=C(CN1C(=O)S/C(=C/C=C/c2ccccc2)C1=O)Nc1ccc(C(=O)O)cc1,i,i,i,i,4.7*,7.0%*,i,i
O=C(Nc1ccnn1C1CCN(Cc2ccc(OC(F)F)cc2)CC1)C1CCCC1,i,i,i,i,i,.,.,.
Cc1cccc(N=N/C(=C\O)C(=O)c2ccc(Br)cc2)c1,i,i,i,i,5.3*,26%*,i,i
CC(C)Cc1nc2sc3c(=O)n(N)cnc3c2c2c1COC(C)(C)C2,i,i,i,i,i,.,.,.
COc1ccc(-c2noc3c2-c2nc(-c4ccccc4)sc2CC3)cc1,i,i,i,i,i,.,.,.
O=C(CSc1ncn[nH]1)N1N=C2/C(=C/c3ccccc3)CCCC2C1c1ccccc1 (stereo not drawn),i,i,i,i,5.1*,10%*,i,i
CN(Cc1cnccn1)C(=O)CC1C(=O)NCCN1Cc1ccc(F)cc1Cl (stereo not drawn),i,i,i,i,4.8*,i,i,82%*
COc1ccc(CCn2c(C)cc(C(=O)COC(=O)c3cnccn3)c2C)cc1,i,i,i,i,i,.,.,.
c1ccc2c(c1)nc(N1CCCCC1)c1ccccc12,i,i,i,i,7.6*,54%*,84%*,i
